# IDH1 R132H inh: inhibitors of human IDH1 R132H. inhibition, % at 10 µM. IDH1 R132H reductase, diaphorase/resazurin fluorescence, 60 min. 70,000 compounds, 0.18% hits; in the data active = inhibition above about 34%;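 also: 0% = DMSO and 100% = no enzyme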
# Target sequence (O75874 whole entry R132H): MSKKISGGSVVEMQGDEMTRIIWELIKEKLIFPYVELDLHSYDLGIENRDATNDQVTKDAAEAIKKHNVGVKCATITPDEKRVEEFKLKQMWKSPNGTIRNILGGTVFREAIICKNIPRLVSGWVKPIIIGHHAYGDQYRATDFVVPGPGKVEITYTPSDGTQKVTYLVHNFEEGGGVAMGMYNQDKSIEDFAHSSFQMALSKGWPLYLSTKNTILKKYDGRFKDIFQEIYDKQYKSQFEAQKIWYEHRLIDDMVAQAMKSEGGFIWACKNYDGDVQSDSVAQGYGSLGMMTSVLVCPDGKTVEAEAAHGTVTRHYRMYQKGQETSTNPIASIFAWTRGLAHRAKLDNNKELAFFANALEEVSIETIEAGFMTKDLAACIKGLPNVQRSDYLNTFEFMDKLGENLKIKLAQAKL
# Tcruzi prolif: T. cruzi proliferation inhibition; 77,000 compounds, 5.9% hits; AID 624255; inhibition, % at 8.34 µM; T. cruzi beta-gal in NIH3T3, GalScreen luminescence, 90 h;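 active = mean inhibition above about 93%, with at least 55% of replicates each passing it, limit read from the data, passing the limit was not always enough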
# Pf Dd2 inh: blocks growth of Plasmodium falciparum Dd2 parasites; activity change, % at 10 µM; 94,000 compounds, 2.3% hits; P. falciparum Dd2 growth, SYBR Green, 72 h; stronger effect = lower value; in the data active = activity change below about -80%
# GASC1 inh: KDM4C (human) demethylase inhibition | GST-KDM4C 2-372, H3K9me3 peptide, LANCE TR-FRET | 96,000 compounds, 0.15% hits | inhibition, % at 12.5 µM | Q9H3R0;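 active = mean replicate inhibition above about 25%, with at least 55% of replicates also reaching it, limit read from the data, passing the limit was not always enough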
#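 System – N-terminal GST-fused human GASC-1 (KDM4C) fragment, residues 2-372 · Input – enzyme final amount 10 nM · Technique – LANCE TR-FRET, Eu antibody, ULight-streptavidin, EDTA, ex 340 nm, em 618/671 nm · Medium – HEPES buffer, pH 7.5, plus ascorbate · Incubation – enzyme reaction 30 min, then detection 60 min, both room temperature · Reagent – H3K9me3 peptide with Fe(II)/2OG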
# Numbers without * were called inactive; . = not tested or not shown; ! = a repeat was not active. Shown are actives, neighbours in structure and some others; about 5.9% of the full set was active somewhere.
SMILES,IDH1 R132H inh,Tcruzi prolif,Pf Dd2 inh,GASC1 inh
N[C@H]1CC[C@H](CCn2cc(C3CC3)nn2)O[C@@H]1CO,.,.,8.5,31.4*
C[C@@H]1CN([C@H](C)CO)C(=O)c2cc(N(C)C)ccc2O[C@H]1CN(C)Cc1ccc(C(=O)Nc2ccccc2N)cc1,.,94.6,-34.2,2.2
COCC(=O)N(C)C[C@H]1Oc2ncc(C#CC(C)(C)O)cc2C(=O)N([C@H](C)CO)C[C@H]1C,-0.2,-80.1,21.7,0.0
C[C@H]1CCCCO[C@@H](CN(C)C(=O)C2CCCCC2)[C@@H](C)CN([C@@H](C)CO)C(=O)c2cc(NC(=O)Nc3ccccc3)ccc2O1,-4.5,65.4,-88.1*,-1.3
C[C@H]1CN([C@@H](C)CO)C(=O)c2cc(NC(=O)c3ccncc3)ccc2O[C@@H]1CN(C)Cc1ccc(C(F)(F)F)cc1,1.7,74.9,7.2,-0.3
COc1ccccc1S(=O)(=O)N(C)C[C@@H]1Oc2cc(C#CCC(C)C)ccc2S(=O)(=O)N([C@H](C)CO)C[C@@H]1C,-1.7,45.6,-85.1*!,-0.6
CC(C)(C)[S@](=O)N1Cc2cc(C(=O)N[C@@H]3CCN(Cc4ccccc4)C3)nc(-c3cccc(-c4cccnc4)c3)c2[C@@H]1CCO,0.6,91.2,-87.8*,-3.3
O=C(CN1C(=O)c2ccccc2S1(=O)=O)Nc1cc(C(F)(F)F)ccc1Cl,-0.5,.,.,.
C[C@@H]1CCCCO[C@H](CN(C)Cc2ccc(C(F)(F)F)cc2)[C@@H](C)CN([C@@H](C)CO)C(=O)c2cc(NC(=O)Cc3ccccc3)ccc2O1,.,5.9,-89.0*,-0.8
COc1ccc(CN(C)C[C@H]2OCCCC[C@H](C)Oc3ccc(NC(=O)Nc4ccc(F)cc4)cc3C(=O)N([C@H](C)CO)C[C@H]2C)cc1,1.6,69.3,-81.2*,-2.5
CS(=O)(=O)N1[C@H](C#N)[C@H](c2ccc(C#CC3CCCCC3)cc2)[C@H]1CO,.,99.1*,-20.1,-1.7
C[C@H]1CN([C@@H](C)CO)S(=O)(=O)c2ccc(C3=CCCCC3)cc2O[C@@H]1CN(C)C(=O)Cc1ccccc1,0.0,79.2,-47.2,-2.5
C[C@@H]1CN([C@@H](C)CO)C(=O)c2c(c3ccccc3n2C)-c2ccccc2CO[C@H]1CN(C)S(=O)(=O)c1ccccc1,.,78.0,-72.0,-1.6
CCC(=O)N1[C@H](CO)[C@@H](c2ccccc2-c2cccc(C)c2)[C@@H]1C#N,.,.,-86.3*,-1.3
C[C@@H]1CCCCO[C@H](CN(C)Cc2ccncc2)[C@H](C)CN([C@H](C)CO)C(=O)c2cc(NC(=O)Nc3ccc(C(F)(F)F)cc3)ccc2O1,.,87.2,-84.2*,1.8
CC(C)C#Cc1ccc2c(c1)O[C@@H](CN(C)Cc1ccncc1)[C@H](C)CN([C@@H](C)CO)S2(=O)=O,3.1,121.2*,-73.7,-0.8
Cc1ccc(S(=O)(=O)Nc2ccc3c(c2)C(=O)N([C@@H](C)CO)C[C@@H](C)[C@@H](CN(C)Cc2ccc4c(c2)OCO4)OCCCC[C@@H](C)O3)cc1,5.1,45.1,-66.8,0.4
O=C(CCCCCCC(=O)Nc1ccccc1O)N/N=C/c1cccc(O)c1,-0.3,.,.,.
COc1ccc(C#Cc2ccc([C@@H]3[C@H](CO)N4CCCCN(Cc5ccncc5)C[C@@H]34)cc2)cc1,.,48.2,-76.2,1.6
Cc1cc(C)cc(NC(=O)CN(c2ccc(Cl)cc2Cl)S(C)(=O)=O)c1,-0.3,.,.,.
C[C@H](CO)N1C[C@H](C)[C@H](CN(C)Cc2ccc(-c3ccccc3)cc2)Oc2ccc(NC(=O)CCCCCC(=O)Nc3ccccc3N)cc2CC1=O,0.4,35.9,-83.3*,.
Cc1noc(C)c1NC(=O)N(C)C[C@H]1OCc2cn(nn2)CCCC(=O)N([C@H](C)CO)C[C@@H]1C,-0.5,-8.7,9.1,.
CCCNC[C@@H]1[C@@H](c2ccc(C3=CCCC3)cc2)[C@@H](CO)N1C(=O)C1CCCC1,.,.,-91.7*,-2.2
C[C@@H]1CN([C@@H](C)CO)C(=O)c2cc(C#CCc3ccccc3)cnc2O[C@@H]1CN(C)C(=O)C1CCC1,0.2,22.8,-49.7,2.8
CC(C)CC#Cc1ccc2c(c1)O[C@H](CN(C)C(=O)Nc1ccccc1F)[C@H](C)CN([C@H](C)CO)S2(=O)=O,-5.0,84.6,-41.0,-1.9
SMILES,IDH1 R132H inh,Tcruzi prolif,Pf Dd2 inh,GASC1 inh
COc1ccc(S(=O)(=O)N(C)CC(=O)Nc2cc(C(F)(F)F)ccc2Cl)cc1C,0.6,.,.,.
CO[C@@H]1CN(C)C(=O)c2ccc(NC(=O)Nc3ccc(C(F)(F)F)cc3)cc2OC[C@@H](C)NC[C@@H]1C,.,.,-83.3*,0.6
C[C@H](CO)N1C[C@H](C)[C@H](CN(C)Cc2ccc(C(=O)Nc3ccccc3N)cc2)Oc2ccc(NC(=O)Cc3ccccc3)cc2C1=O,0.6,.,-84.4*,6.5
C[C@@H]1CN([C@H](C)CO)C(=O)c2cc(-c3cccnc3)cnc2O[C@@H]1CN(C)Cc1ccc(Oc2ccccc2)cc1,-0.1,37.4,-11.5,4.8
CCCN(C)C[C@H]1Oc2cc(C#Cc3cccnc3)ccc2S(=O)(=O)N([C@H](C)CO)C[C@@H]1C,-0.1,89.3,-82.4*,-3.3
C[C@@H]1CN([C@H](C)CO)C(=O)c2cc(NC(=O)Nc3ccc(C(F)(F)F)cc3)ccc2O[C@@H](C)CCCCO[C@@H]1CN(C)Cc1ccc(Cl)c(Cl)c1,.,47.7,-86.5*,-0.6
COc1ccc2c3c([nH]c2c1)[C@H](CO)N(Cc1cccc(F)c1)CC31CN(C(C)=O)C1,.,.,-78.5,-0.1
O=C(C1CCCC1)N1CCCCN2[C@@H](CO)[C@@H](c3ccc(C#CC4CC4)cc3)[C@@H]2C1,.,92.9,-39.2,.
COc1cccc(-c2cn(CC[C@@H]3CC[C@H](NC(=O)CC4CC4)[C@@H](CO)O3)nn2)c1,6.7,4.1,4.9,54.6*
CCCNC(=O)N1CC2(CN(Cc3ccc(OC)cc3)C2)c2c(n(C)c3cc(OC)ccc23)[C@H]1CO,.,.,-80.5*,-1.0
O=C(C1CCCCC1)N1CC(=O)N2[C@H](CO)[C@@H](c3ccc(C#CCc4ccccc4)cc3)[C@@H]2C1,.,.,-83.4*,-0.6
C[C@@H]1CN([C@@H](C)CO)C(=O)c2cccc(NC(=O)Nc3ccc(C(F)(F)F)cc3)c2O[C@H]1CN(C)Cc1ccc(C(=O)Nc2ccccc2N)cc1,.,.,-85.2*,0.8
N#Cc1ccc(-c2ccc(C3[C@@H]4CN(Cc5ccccc5F)C[C@H]3N4)cc2)cc1 (some centres not stated),.,.,-88.6*!,14.2
O=C(CSc1nc2c(c(C(F)(F)F)n1)CCc1ccccc1-2)Nc1ccc(Cl)cc1,0.3,.,.,.
COc1ccccc1C#Cc1ccc([C@@H]2[C@@H](C#N)N(C(=O)C3CCCC3)[C@H]2CO)cc1,.,.,-88.3*,-0.8

# Source: PubChem BioAssay
